Activity calls are given as the source filed them. The calls are words filed in the database; no cut-off is given here.
What was measured:
[1] = system: MCF7; experiment: Antiproliferative activity against human MCF7 cells after 72 hrs by MTT assay; type: functional; conditions: for GI50 / LC50 (concentration killing 50% of cells present at T0): MCF7, 72 h
Summary of the method: (§1)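 Cells kept in RPMI 1640 with 10% FBS, penicillin and streptomycin at 37°C and 5% CO2. Seeded at 1.0 x 10^4/well and left to adhere overnight. Serial dilutions made in medium from DMSO stocks. MTT at 400 µg/ml final for 4 h, read at T0 and after 72 h. Formazan dissolved in DMSO:glycine pH 10.5, A550. GI50 and LC50 interpolated from absorbance versus log concentration.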

[2] = molecular target: T1, Thioredoxin reductase 1, cytoplasmic (Rattus norvegicus, UniProt O89049); experiment: Inhibition of […] thioredoxin reductase after 60 mins by DTNB reduction assay
T1 sequence (O89049 whole entry): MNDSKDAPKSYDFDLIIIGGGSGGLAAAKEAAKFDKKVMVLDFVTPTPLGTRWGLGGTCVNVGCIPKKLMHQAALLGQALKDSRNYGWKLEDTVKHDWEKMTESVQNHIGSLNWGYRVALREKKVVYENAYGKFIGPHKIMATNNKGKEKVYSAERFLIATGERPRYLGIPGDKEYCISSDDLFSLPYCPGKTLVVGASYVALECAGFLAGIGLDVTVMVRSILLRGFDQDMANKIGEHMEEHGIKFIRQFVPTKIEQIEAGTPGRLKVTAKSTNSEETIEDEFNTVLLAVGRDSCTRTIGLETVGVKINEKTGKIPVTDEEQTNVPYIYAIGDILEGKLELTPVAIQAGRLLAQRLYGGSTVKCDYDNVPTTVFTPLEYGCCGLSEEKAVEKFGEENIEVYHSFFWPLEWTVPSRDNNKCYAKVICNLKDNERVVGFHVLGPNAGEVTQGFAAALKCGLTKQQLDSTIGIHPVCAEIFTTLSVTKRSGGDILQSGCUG
Summary of the method: (§2)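 Rat liver TrxR at 2.1 units/ml preincubated with a range of test concentrations and 200 µM NADPH in 50 mM Tris-HCl, 1 mM EDTA, pH 7.5, at room temperature for 30 or 60 min. Equal volume of buffer with 5 mM DTNB and 200 µM NADPH then added. A412 followed over 2 min. Activity as % of vehicle Vmax; IC50 from log concentration plot.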

[3] = system: HCT-116; experiment: Antiproliferative activity against human HCT116 cells after 72 hrs by MTT assay; type: functional; conditions: for GI50 / CC50: HCT-116, 72 h; for CC50: read-out: LC50 (the source's name); summary of the method: as §1
[4] = molecular target: T1, Thioredoxin reductase 1, cytoplasmic; experiment: Inhibition of […] thioredoxin reductase after 30 mins by DTNB reduction assay; summary of the method: as §2
[5] = molecular target: T2, Dihydrofolate reductase (Homo sapiens, UniProt P00374); experiment: Inhibition of recombinant human DHFR assessed as reduction in conversion of DHF to THF measured every 30 secs for 6 mins by UV-Vis spectrophotometric method
T2 sequence (P00374 whole entry): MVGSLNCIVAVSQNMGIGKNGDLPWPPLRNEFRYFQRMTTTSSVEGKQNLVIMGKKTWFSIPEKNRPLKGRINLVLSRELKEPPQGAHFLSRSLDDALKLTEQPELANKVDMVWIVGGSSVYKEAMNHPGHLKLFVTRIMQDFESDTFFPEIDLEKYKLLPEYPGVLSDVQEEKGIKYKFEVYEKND

[6] = molecular target: T3, Thioredoxin reductase 1, cytoplasmic (Homo sapiens) (UniProt Q16881); experiment: Inhibition of thioredoxin reductase in human HCT116 cell lysate using thioredoxin as substrate at 0.001 to 1 uM after 16 hrs by end point insulin assay method
T3 sequence (whole entry): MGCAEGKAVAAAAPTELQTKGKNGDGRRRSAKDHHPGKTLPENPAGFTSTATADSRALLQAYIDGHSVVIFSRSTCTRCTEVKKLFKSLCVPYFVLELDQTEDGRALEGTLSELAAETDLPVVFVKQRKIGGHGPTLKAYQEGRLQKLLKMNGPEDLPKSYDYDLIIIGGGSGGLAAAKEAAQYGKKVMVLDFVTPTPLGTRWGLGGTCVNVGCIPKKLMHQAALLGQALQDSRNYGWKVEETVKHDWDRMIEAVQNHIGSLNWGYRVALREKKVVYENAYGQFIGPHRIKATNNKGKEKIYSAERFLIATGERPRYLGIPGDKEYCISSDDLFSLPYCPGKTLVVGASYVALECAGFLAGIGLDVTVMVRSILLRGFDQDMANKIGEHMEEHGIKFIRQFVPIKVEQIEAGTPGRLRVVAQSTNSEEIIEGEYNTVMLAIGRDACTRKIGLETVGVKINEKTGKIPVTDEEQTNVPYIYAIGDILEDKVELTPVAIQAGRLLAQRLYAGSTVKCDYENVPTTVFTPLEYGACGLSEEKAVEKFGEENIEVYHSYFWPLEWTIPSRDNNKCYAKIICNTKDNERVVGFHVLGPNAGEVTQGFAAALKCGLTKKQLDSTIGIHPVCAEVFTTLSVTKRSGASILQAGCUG

[7] = molecular target: T4, Dihydrofolate reductase (Homo sapiens) (UniProt P00374); experiment: Inhibition of DHFR in human HCT116 cell lysate assessed as reduction in conversion of DHF to THF after 16 hrs
T4 sequence (whole entry): T2 sequence (P00374 whole entry)
Summary of the method: (§3)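 HCT116 cells treated 16 h at 0.001 to 1 µM or 40 to 70 µM, then lysed. 400 µg lysate protein in PBS with 50 µM DHF and 200 µM NADPH, with matching controls containing 1 µM methotrexate. A340 decrease followed over 15 min at room temperature. MTX-sensitive rate given as % of DMSO-treated cells. Mean of three independent experiments.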

[8] = molecular target: T3, Thioredoxin reductase 1, cytoplasmic (Homo sapiens); experiment: Inhibition of thioredoxin reductase in human HCT116 cell lysate using thioredoxin as substrate after 16 hrs by end point insulin assay method
Summary of the method: (§4)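 HCT116 cells treated 16 h at 0.001 to 1 µM or 40 to 70 µM, then lysed. Stopped with 1 mM DTNB and 240 µM NADPH in 6 M guanidine HCl and Tris pH 8.0, read at A412. Given as % of DMSO-treated cells. Mean of three experiments.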

[9] = molecular target: T4, Dihydrofolate reductase (Homo sapiens); experiment: Inhibition of DHFR in human HCT116 cell lysate assessed as reduction in conversion of DHF to THF at 40 to 70 uM after 16 hrs; summary of the method: as §3
[10] = molecular target: T3, Thioredoxin reductase 1, cytoplasmic (Homo sapiens); experiment: Inhibition of thioredoxin reductase in human HCT116 cell lysate using thioredoxin as substrate at 40 to 70 uM after 16 hrs by end point insulin assay method; summary of the method: as §4
[11] = system: HCT-116; experiment: Effect on thioredoxin reductase protein levels in human HCT116 cell lysate at 40 to 70 uM after 16 hrs by Western blot analysis; type: cell-based; conditions: hct-116, 16 h
Summary of the method: (§5)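 HCT116 plated at 1.5 x 10^6 per 100 mm plate, grown 48 h, then treated 16 h at 40 to 70 µM. Adherent and floating cells pooled and lysed in Triton X-100 buffer with protease inhibitors. Lysates cleared and protein measured by Bradford. Equal protein run on SDS-PAGE and blotted. DHFR or TrxR detected by ECL, β-actin antibody also used. Three independent experiments.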

[12] = system: HCT-116; experiment: Upregulation of DHFR protein levels in human HCT116 cell lysate at 40 to 70 uM after 16 hrs by Western blot analysis; type: functional, cell-based; summary of the method: as §5

| IC50 [2] | IC50 [4] | Compound | GI50 [1] [µM] | LC50 (concentration killing 50% of cells present at T0) [1] [µM] | IC50 ([2]; read-out: IC50) [µM] | GI50 [3] [µM] | CC50 [3] [µM] | IC50 ([4]; read-out: IC50) [µM] | IC50 [5] [µM] | inhibition [6] | inhibition [7] | inhibition [8] | inhibition [9] | growth inhibition (GI) [1] | growth inhibition (GI) [3] | inhibition [10] | Activity [11] | Activity [12] |
| --- | --- | --- | --- | --- | --- | --- | --- | --- | --- | --- | --- | --- | --- | --- | --- | --- | --- | --- |
|  |  | CC1(C)N=C(N)N=C(N)N1OCCCCOc1ccc(/C=C/C(=O)c2ccccc2)cc1 | 0.141 | 14.8 | 21.1 | 0.026 | 42.9 | 31.6 | 0.004 |  |  |  |  |  |  |  |  |  |
|  |  | CC1(C)N=C(N)N=C(N)N1OCCCCOc1ccc(C(=O)/C=C/c2ccccc2)cc1 | 0.087 | 14.2 | 27 | 0.039 | 24 | 44.5 | 0.0034 |  |  |  |  |  |  |  |  |  |
|  |  | CC1(C)N=C(N)N=C(N)N1OCCCOc1cccc(C(=O)CCc2ccccc2)c1 | 0.036 | 25.9 |  | 0.01 | 34.2 |  | 0.0039 |  |  |  |  |  |  |  |  |  |
|  |  | CC1(C)N=C(N)N=C(N)N1OCCCCOc1cccc(C(=O)/C=C/c2ccccc2)c1 | 0.122 | 11.3 | 6.7 | 0.051 | 30.3 | 11.2 | 0.0042 | inactive | Dose-dependent effect | Dose-dependent effect | Active |  |  |  |  |  |
| Not Active | Not Active | O=C(Cc1ccccc1)Cc1ccccc1 |  |  |  |  |  |  |  |  |  |  |  | inactive | inactive |  |  |  |
|  |  | CC1(C)N=C(N)N=C(N)N1OCCOc1cccc(/C=C/C(=O)c2ccccc2)c1 | 0.623 | 38.8 | 4 | 0.145 | 52.2 | 5.7 | 0.0592 |  |  |  |  |  |  |  |  |  |
|  |  | CC1(C)N=C(N)N=C(N)N1OCCOc1ccc(C(=O)/C=C/c2ccccc2)cc1 | 0.584 | 40.1 | 20.4 | 0.572 | 50.1 | 43.3 | 0.0141 |  |  |  |  |  |  |  |  |  |
|  |  | NC1=NC2(CCCC2)N(OCCCOc2ccccc2)C(N)=N1 | 0.077 | 90.8 |  | 0.021 | > 100 |  | 0.0199 | inactive | Dose-dependent effect |  |  |  |  | inactive |  |  |
|  |  | CC1(C)N=C(N)N=C(N)N1OCCOc1ccc(/C=C/C(=O)c2ccccc2)cc1 | 0.512 | 47.7 | 21.1 | 0.706 | 81.9 | 29.8 | 0.0534 |  |  |  |  |  |  |  |  |  |
|  |  | CC1(C)N=C(N)N=C(N)N1OCCCOc1ccccc1 | 0.107 | > 100 |  | 0.036 | > 100 |  | 0.0053 | inactive | Dose-dependent effect |  |  |  |  | inactive |  |  |
|  |  | NC1=NC2(CCCC2)N(OCCOc2cccc(C(=O)/C=C/c3ccccc3)c2)C(N)=N1 | 0.77 | 16.1 | 4.6 | 0.26 | 24.1 | 8 | 0.0131 |  |  |  |  |  |  |  |  |  |
|  |  | Cl.NC1=NC2(CCCC2)N(OCCCCOc2cccc(C(=O)/C=C/c3ccccc3)c2)C(N)=N1 | 0.127 | 9.7 | 5.9 | 0.116 | 13.5 | 9.2 | 0.0026 | inactive | Dose-dependent effect | Dose-dependent effect | Active |  |  |  | Non-Toxic | Active |
|  |  | CC1(C)N=C(N)N=C(N)N1OCCCOc1ccc(C(=O)/C=C/c2ccccc2)cc1 | 0.085 | 34 | 32.4 | 0.016 | 55.2 | 49 | 0.0092 |  |  |  |  |  |  |  |  |  |
|  |  | CN(Cc1cnc2nc(N)nc(N)c2n1)c1ccc(C(=O)N[C@@H](CCC(=O)O)C(=O)O)cc1 [METHOTREXATE] | 0.024 |  |  | 0.015 | > 100 |  |  |  |  |  |  |  |  |  |  |  |
|  |  | CC1(C)N=C(N)N=C(N)N1OCCOc1cccc(C(=O)/C=C/c2ccccc2)c1 | 0.719 | 40.7 | 6.9 | 0.17 | 49.9 | 10.8 | 0.0356 |  |  |  |  |  |  |  |  |  |
|  |  | CC1(C)N=C(N)N=C(N)N1OCCCCOc1cccc(/C=C/C(=O)c2ccccc2)c1 | 0.086 | 15.5 | 3.8 | 0.034 | 34.7 | 6 | 0.0048 |  |  |  |  |  |  |  |  |  |
|  |  | CC1(C)N=C(N)N=C(N)N1OCCCOc1cccc(/C=C/C(=O)c2ccccc2)c1 | 0.013 | 29.8 | 2.8 | 0.011 | 48.2 | 4.1 | 0.0032 |  |  |  |  |  |  |  |  |  |
|  |  | CC1(C)N=C(N)N=C(N)N1OCCCOc1cccc(C(=O)/C=C/c2ccccc2)c1 | 0.076 | 20.2 | 8.2 | 0.011 | 42.7 | 10.8 | 0.009 | inactive | Dose-dependent effect | Dose-dependent effect | Active |  |  |  |  |  |
|  |  | CC1(C)N=C(N)N=C(N)N1OCCCOc1ccc(/C=C/C(=O)c2ccccc2)cc1 | 0.062 | 35.3 | 25.7 | 0.035 | 39 | 35.9 | 0.0064 |  |  |  |  |  |  |  |  |  |

— ChEMBL document CHEMBL4007411, “Design, Synthesis, and Biological Evaluation of Coupled Bioactive Scaffolds as Potential Anticancer Agents for Dual Targeting of Dihydrofolate Reductase and Thioredoxin Reductase” (J Med Chem, 2017)
